Source: ChEMBL document CHEMBL1138275, “Activity of sulfonium bisphosphonates on tumor cell lines” (J Med Chem, 2007)

Columns and labels:
[1] = target: T1, Farnesyl pyrophosphate synthase (Homo sapiens, UniProt P14324); assay: Inhibition of human FPPS
T1 sequence (P14324 whole entry): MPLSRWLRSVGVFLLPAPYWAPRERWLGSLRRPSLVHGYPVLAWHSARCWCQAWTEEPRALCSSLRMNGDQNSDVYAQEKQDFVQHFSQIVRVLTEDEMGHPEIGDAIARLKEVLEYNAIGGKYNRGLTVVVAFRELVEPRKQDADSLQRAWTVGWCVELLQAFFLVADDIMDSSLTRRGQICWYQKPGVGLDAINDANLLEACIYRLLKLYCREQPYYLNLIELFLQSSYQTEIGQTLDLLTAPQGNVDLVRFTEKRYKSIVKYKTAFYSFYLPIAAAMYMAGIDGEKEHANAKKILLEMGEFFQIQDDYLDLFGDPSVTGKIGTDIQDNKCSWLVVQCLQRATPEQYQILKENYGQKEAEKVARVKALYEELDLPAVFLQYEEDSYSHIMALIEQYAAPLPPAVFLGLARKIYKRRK

SF-268 = assay: Growth inhibition of human SF268 cells after 4 days by MTT assay; format: functional, cell-based; settings: SF-268, 96 h
Summary of the method: (§1)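 Cell lines from NCI, grown in RPMI-1640 with 2 mM L-glutamine and 10% FBS at 37 °C, 5% CO2, 100% humidity. Aqueous 0.01 M stocks, half-log serial dilutions in medium, typically 316 µM to 10 nM. 5000 cells/well exposed 4 days. MTT added for 2 h, detergent lysis, overnight dark at room temperature, A600 read. IC50 from rectangular hyperbolic fit of percent inhibition.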

NCI-H460 = assay: Growth inhibition of human NCI-H460 cells after 4 days by MTT assay; format: functional, cell-based; settings: NCI-H460, 96 h; summary of the method: as §1
MCF7 = assay: Growth inhibition of human MCF7 cells after 4 days by MTT assay; format: functional, cell-based; settings: MCF7, 96 h

| SMILES | IC50 ([1]; read-out: IC50) [µM] | IC50 (SF-268; read-out: IC50) [µM] | IC50 (SF-268; read-out: pIC50 (converted)) [µM] | IC50 (NCI-H460; read-out: IC50) [µM] | IC50 (NCI-H460; read-out: pIC50 (converted)) [µM] | IC50 (MCF7; read-out: IC50) [µM] | IC50 (MCF7; read-out: pIC50 (converted)) [µM] | IC50 ([1]; read-out: pIC50 (converted)) [µM] |
| --- | --- | --- | --- | --- | --- | --- | --- | --- |
| CCCCCCCCCCCCCC[S+](C)CC(P(=O)([O-])O)P(=O)(O)O (stereo unspecified) | 8.47 | 0.88 | 0.794 | 0.48 | 0.501 | 11 | 10 | – |
| CCC[S+](C)CC(P(=O)([O-])O)P(=O)(O)O (stereo unspecified) | 0.53 | 223 | 200 | 95.5 | 100 | 240 | 251 | – |
| CCCCCCCCCCC[S+](C)CC(P(=O)([O-])O)P(=O)(O)O (stereo unspecified) | – | 3.7 | – | 3.7 | – | 14.2 | – | – |
| CCCCCCCC[S+](C)CCC(O)(P(=O)([O-])O)P(=O)(O)O (stereo unspecified) | – | 20.3 | 20 | 25.7 | 25.1 | 32.4 | 31.6 | – |
| C[S+](CCCOc1ccccc1)CC(O)(P(=O)([O-])O)P(=O)(O)O (stereo unspecified) | – | 34.5 | 31.6 | 16.6 | 15.8 | 93.3 | 100 | – |
| CCCCC[S+](C)CC(P(=O)([O-])O)P(=O)(O)O (stereo unspecified) | 1.08 | 189 | – | 128 | – | 224 | – | – |
| CCCCCCCCCC[S+](C)CC(P(=O)([O-])O)P(=O)(O)O (stereo unspecified) | 0.24 | 0.37 | 0.398 | 0.32 | 0.316 | 0.62 | 0.631 | – |
| CCCCCCCCCCCCC[S+](C)CC(P(=O)([O-])O)P(=O)(O)O (stereo unspecified) | – | 3.1 | – | 3.4 | – | 2.8 | – | – |
| CCCCCCCCCCCC[S+](C)CC(P(=O)([O-])O)P(=O)(O)O (stereo unspecified) | – | 0.29 | 0.316 | 0.21 | 0.2 | – | – | – |
| CCCCC[S+](C)CCC(O)(P(=O)([O-])O)P(=O)(O)O (stereo unspecified) | – | 196 | 200 | 200 | 200 | 389 | 398 | – |
| O=P([O-])(O)C(C[S+]1CCCC1)P(=O)(O)O (stereo unspecified) | – | 87.8 | 79.4 | 83.2 | 79.4 | 95.5 | 100 | – |
| C[S+](CCCCc1ccccc1)CC(P(=O)([O-])O)P(=O)(O)O (stereo unspecified) | – | 43.9 | 39.8 | 47.9 | 50.1 | 45.7 | 50.1 | – |
| C[S+](CCCc1ccccc1)CC(P(=O)([O-])O)P(=O)(O)O (stereo unspecified) | – | 48.6 | 50.1 | 55 | 50.1 | 57.5 | 63.1 | – |
| CCCCCCCCCCCCCCCC[S+](C)CC(P(=O)([O-])O)P(=O)(O)O (stereo unspecified) | 45.6 | 1.08 | 1 | 1.41 | 1.26 | 1.12 | 1 | – |
| O=P([O-])(O)C(O)(C[S+]1CCCCC1)P(=O)(O)O (stereo unspecified) | – | 240 | 251 | 209 | 200 | 302 | 316 | – |
| O=P([O-])(O)C(O)(CC[S+]1CCCC1)P(=O)(O)O (stereo unspecified) | – | 129 | 126 | 158 | 158 | 195 | 200 | – |

| SMILES | IC50 ([1]; read-out: IC50) [µM] | IC50 (SF-268; read-out: IC50) [µM] | IC50 (SF-268; read-out: pIC50 (converted)) [µM] | IC50 (NCI-H460; read-out: IC50) [µM] | IC50 (NCI-H460; read-out: pIC50 (converted)) [µM] | IC50 (MCF7; read-out: IC50) [µM] | IC50 (MCF7; read-out: pIC50 (converted)) [µM] | IC50 ([1]; read-out: pIC50 (converted)) [µM] |
| --- | --- | --- | --- | --- | --- | --- | --- | --- |
| CCCCCCCCCCCCCCCCCC[S+](C)CC(P(=O)([O-])O)P(=O)(O)O (stereo unspecified) | 7.45 | 1.71 | 1.58 | 1.23 | 1.26 | 1.41 | 1.26 | – |
| O=P([O-])(O)C(O)(C[S+]1CCCC1)P(=O)(O)O (stereo unspecified) | – | 101 | 100 | 126 | 126 | 100 | 100 | – |
| C[S+](CCCOc1ccccc1)CCC(O)(P(=O)([O-])O)P(=O)(O)O (stereo unspecified) | – | 171 | – | 151 | – | 184 | – | – |
| C[S+](C)CC(O)(P(=O)([O-])O)P(=O)(O)O (stereo unspecified) | 1.03 | 171 | 158 | 191 | 200 | 200 | 200 | – |
| O=P([O-])(O)C(O)(CC[S+]1CCCCC1)P(=O)(O)O (stereo unspecified) | – | 431 | 398 | 355 | 316 | 513 | 501 | – |
| C[S+](CCc1ccccc1)CCC(O)(P(=O)([O-])O)P(=O)(O)O (stereo unspecified) | – | 198 | – | 183 | – | 251 | – | – |
| O=P([O-])(O)C(O)(CC[S+]1CCC(c2ccccc2)C1)P(=O)(O)O (stereo unspecified) | – | 264 | 251 | 245 | 251 | 339 | 316 | – |
| C[S+](CCCc1ccccc1)CC(O)(P(=O)([O-])O)P(=O)(O)O (stereo unspecified) | – | 10.7 | 10 | 13.8 | 12.6 | 17.8 | 15.8 | – |
| CCC[S+](C)CC(O)(P(=O)([O-])O)P(=O)(O)O (stereo unspecified) | – | 96.1 | 100 | 74.1 | 79.4 | 162 | 158 | – |
| C[S+](C)CCC(O)(P(=O)([O-])O)P(=O)(O)O (stereo unspecified) | 9 | 100 | – | 95.1 | – | 258 | – | – |
| C[S+](CCCc1ccccc1)CCC(O)(P(=O)([O-])O)P(=O)(O)O (stereo unspecified) | – | 65.9 | 63.1 | 66.1 | 63.1 | 105 | 100 | – |
| CCCCCCCCCCCCCCCCCCCC[S+](C)CC(P(=O)([O-])O)P(=O)(O)O (stereo unspecified) | 27.4 | 1.49 | 1.58 | 1.15 | 1.26 | 0.95 | 1 | 0.251 |
| CCCCCCCC[S+](C)CC(P(=O)([O-])O)P(=O)(O)O (stereo unspecified) | – | 14.7 | 15.8 | 12.3 | 12.6 | 21.4 | 20 | – |
| CCC[S+](C)CCC(O)(P(=O)([O-])O)P(=O)(O)O (stereo unspecified) | – | 714 | 631 | 759 | 794 | 813 | 794 | – |
| C[S+](CCCCCc1ccccc1)CC(P(=O)([O-])O)P(=O)(O)O (stereo unspecified) | – | 17.9 | 15.8 | 23.4 | 25.1 | 21.4 | 20 | – |
